Bioassay records: PubChem BioAssay, Sanford-Burnham Center for Chemical Genomics
The list is not random: actives were taken first. Their share in the collection is about 2.5%.
SENP8 block-1: blocks human SENP8 cleavage of Nedd8 substrate | Q96LD8 | recombinant SENP8, Nedd8 substrate fluorescence | inhibition, % at 20 µM | 0.64% of 360,000 active | AID 602440; in the data active = inhibition mostly above about 40%, no sharp cut-off; inactive = mostly below about 27%
Target sequence (Q96LD8 whole entry, looked up): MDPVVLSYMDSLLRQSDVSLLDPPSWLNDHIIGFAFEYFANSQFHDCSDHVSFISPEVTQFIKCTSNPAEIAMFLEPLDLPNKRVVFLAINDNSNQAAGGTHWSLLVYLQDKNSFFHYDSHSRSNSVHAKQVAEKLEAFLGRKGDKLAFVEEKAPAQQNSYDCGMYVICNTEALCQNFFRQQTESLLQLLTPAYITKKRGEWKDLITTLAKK
SENP7 block: blocks the human protease SENP7; recombinant SENP7, Z-RLRGG-aminoluciferin luminescence, 40 min; inhibition, % at 5 µM; 1.5% of 330,000 active; AID 434973;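 active = inhibition above about 50% at the single test dose, limit read from the data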
SENP1 inh: inhibitors of human SENP1 SUMO protease catalytic domain | inhibition, % at 10 µM | AID 624204 | 0.21% of 360,000 active | recombinant SENP1 catalytic domain, CyPet-SUMO1-YPet FRET cleavage;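 active = inhibition at least 30% at 10 µM, raw YFP signal under a set limit, fluorescence ratio 0.5 to 1.5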
Target sequence (Q9P0U3 419-644 limits assumed): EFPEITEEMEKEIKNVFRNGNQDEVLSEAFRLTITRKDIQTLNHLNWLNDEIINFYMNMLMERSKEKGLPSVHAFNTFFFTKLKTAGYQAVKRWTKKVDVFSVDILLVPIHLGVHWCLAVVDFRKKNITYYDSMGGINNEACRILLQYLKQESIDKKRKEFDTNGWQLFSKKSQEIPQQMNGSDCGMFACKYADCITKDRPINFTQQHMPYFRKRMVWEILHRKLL
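Assay system – human recombinant His6-tagged SENP1 catalytic domain enzyme · Input – SENP1 enzyme, 20 pM final · Buffer or medium – Tris pH 8 buffer plus EDTA, NaCl, BME, BSA, NP40, catalase · Schedule – 50 min reaction at room temperature · Technique – FRET read of cyan and yellow fluorescence · Control set – no-enzyme wells low, DMSO-plus-enzyme wells high control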
SENP8 block-2: SENP8 protease inhibition. Q96LD8. purified SENP8, Z-RLRGG-aminoluciferin cleavage, luminescence. inhibition, % at 10 µM. 1.2% of 330,000 active; in the data active = inhibition above about 50%
SENP6 inh: inhibitors of human SENP6 protease | inhibition, % at 10 µM | Q9GZR1 | Recombinant SENP6 catalytic domain, aminoluciferin luminescence | 1.8% of 330,000 active;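 active = inhibition above about 50% at the single tested dose, limit read from the data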
SENP8 conf: confirmation of human SENP8 protease inhibitors; shares compounds with SENP7 block; 40% of 6,200 active; inhibition, % at 12.5 µM; AID 488912; Recombinant SENP8, Z-RLRGG-aminoluciferin luminescence, 60 min;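 active = mean inhibition across replicates above about 50%, limit read from the data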
SENP6 confirm: confirmation of human SENP6 protease inhibitors. shares compounds with SENP7 block. recombinant SENP6, Z-RLRGG-aminoluciferin luminescence. inhibition, % at 12.5 µM. 58% of 6,200 active
SENP7 conf: confirmation of human SENP7 protease inhibitors; shares compounds with SENP7 block; recombinant SENP7, Z-RLRGG-aminoluciferin luminescence, 40 min; inhibition, % at 12.5 µM; 69% of 6,200 active
Casp3 select: selectivity test for SENP inhibitors: human caspase-3 inhibition | shares compounds with SENP7 block | purified caspase-3, Z-DEVD-aminoluciferin luminescence, 60 min | inhibition, % at 12.5 µM | 60% of 6,200 active | AID 488918;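 active = mean inhibition above about 50%, limit read from the data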
Luc interf: counter-screen for SENP inhibitors: luminescence interference | shares compounds with SENP7 block | Pre-incubated SENP8/Z-RLRGG-aminoluciferin, luciferase luminescence interference | inhibition, % at 12.5 µM | 39% of 6,200 active | AID 488919;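 active = mean inhibition above about 50% when retested at one dose, limit read from the data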
Large screens that a line does not name were inactive (follow-up assays come after a bar, where shown).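 Rule for the calls, unless noted: active = mean inhibition above about 50% in the one-dose retest (limit read from the data); inactive = the rest.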

CCOc1ccc(-c2cn3ccccc3n2)cc1	SENP7 block 71.6, SENP8 block-2 65.9 | SENP8 conf 86.2 | SENP6 confirm 85.0 | SENP7 conf 96.4 | Casp3 select 90.2 | Luc interf 84.2
COc1c(O)cc2oc(-c3ccc(O)cc3)cc(=O)c2c1O	SENP7 block 59, SENP6 inh 57 | SENP8 conf 63 | SENP6 confirm 60 | SENP7 conf 88 | Casp3 select 71 | Luc interf 71
Cc1cc(Br)ccc1NC(=O)C1CCN(S(=O)(=O)c2cnc[nH]2)CC1	none
O=C(CC(Nc1ccc(Cl)cc1)C(=O)O)c1ccccc1 (centres undefined)	SENP7 block 81, SENP8 block-2 77, SENP6 inh 92 | SENP8 conf inactive | SENP6 confirm 86 | SENP7 conf 78 | Casp3 select 67 | Luc interf inactive
O=C(Nc1ccccc1Cl)O/N=C/c1ccc(F)cc1	none (no result: SENP7 block, SENP8 block-2, SENP6 inh)
COc1ccc2oc(C(=O)Nc3nnc(C)s3)c(C)c2c1	SENP7 block 62 | SENP8 conf inactive | SENP6 confirm inactive | SENP7 conf inactive | Casp3 select inactive | Luc interf inactive
O=C(O)c1ccccc1N/N=C\c1ccnc2ccccc12	SENP8 block-2 90, SENP6 inh 94 | SENP8 conf inactive | SENP6 confirm 100 | SENP7 conf 103 | Casp3 select 97 | Luc interf 94
Cc1ccccc1NC(=O)N1CCN(C/C=C/c2ccccc2)CC1	none
CC(=O)Nc1c(C(=O)O)ccc(C)c1OCc1ccccc1	none (no result: SENP7 block, SENP8 block-2, SENP6 inh)
O=C1C(=Cc2cccn2-c2ccccc2)C(=O)c2ccccc21	none (no result: SENP7 block, SENP8 block-2, SENP6 inh)
CC(=O)Nc1nc(C)c(C(C)=O)s1	none
Oc1c(Br)cc(Br)c2cccnc12	none (no result: SENP7 block, SENP8 block-2, SENP6 inh)
COc1ccc(Cn2c(C3CC3)nc3ccc(NC(C)=O)cc3c2=O)cc1	SENP7 block 67, SENP6 inh 73 | SENP8 conf 70 | SENP6 confirm 68 | SENP7 conf 90 | Casp3 select 73 | Luc interf inactive
O=C(NCCOc1ccccc1)c1ccc2c(c1)OCO2	SENP6 inh 69 | SENP8 conf 50 | SENP6 confirm inactive | SENP7 conf 85 | Casp3 select 80 | Luc interf 69
COc1ccc(-c2csc(NC(=O)c3ccccc3Br)c2C(=O)O)cc1	SENP6 inh 52.5 | SENP8 conf inactive | SENP6 confirm inactive | SENP7 conf 68.5 | Casp3 select inactive | Luc interf 61.6
Cc1cccc(/C=N/Nc2nncc3ccccc23)c1	SENP7 block 96, SENP8 block-2 90, SENP6 inh 92 | SENP8 conf 74 | SENP6 confirm 94 | SENP7 conf 102 | Casp3 select 94 | Luc interf inactive
O=C(COc1ccc(Cl)cc1)c1ccc(O)cc1O	SENP6 inh 57.9 | SENP8 conf 54.4 | SENP6 confirm inactive | SENP7 conf 72.2 | Casp3 select 66.6 | Luc interf 53.4
O=C(OCc1c(Cl)cccc1Cl)c1ccccn1	none
O=C(NC1CCCC1)c1ncn[nH]1	none
